Here are results for one compound from ChEMBL document CHEMBL4312006, “A novel chalcone derivative as Nrf2 activator attenuates learning and memory impairment in a scopolamine-induced mouse model” (Eur J Med Chem, 2020).

In data set [1] the target is T1, Nuclear factor erythroid 2-related factor 2 (Mus musculus) (UniProt Q60795).
T1 sequence (whole entry): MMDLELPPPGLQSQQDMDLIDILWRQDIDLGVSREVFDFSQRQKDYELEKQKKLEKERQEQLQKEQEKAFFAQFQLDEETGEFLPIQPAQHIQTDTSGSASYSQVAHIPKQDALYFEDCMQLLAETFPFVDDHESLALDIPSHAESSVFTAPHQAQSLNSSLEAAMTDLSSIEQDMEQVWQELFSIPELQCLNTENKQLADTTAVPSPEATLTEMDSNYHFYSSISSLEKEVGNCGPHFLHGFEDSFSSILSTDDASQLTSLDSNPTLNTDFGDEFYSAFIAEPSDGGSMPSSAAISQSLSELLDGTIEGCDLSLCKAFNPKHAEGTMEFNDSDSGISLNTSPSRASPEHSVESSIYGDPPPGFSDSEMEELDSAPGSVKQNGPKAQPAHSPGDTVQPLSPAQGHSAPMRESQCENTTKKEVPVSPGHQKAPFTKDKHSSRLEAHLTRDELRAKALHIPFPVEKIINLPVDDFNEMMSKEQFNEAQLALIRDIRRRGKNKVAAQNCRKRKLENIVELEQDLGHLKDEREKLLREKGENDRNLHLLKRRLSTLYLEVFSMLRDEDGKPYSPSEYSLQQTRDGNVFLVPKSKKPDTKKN
Nature of the data set: Activation of NRF2 in mouse BV2 cells assessed reduction of LPS-stimulated TNF-alpha level preincubated for 3 hrs followed by LPS stimulation for 24 hrs by ELISA. The format is cell-based. A digest of the protocol:
(§1)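 BV-2 cells pre-incubated with a range of compound concentrations for 3 h, then stimulated with 0.2 μg/mL LPS for 24 h. TNF-α or IL-6 in the culture medium quantified by sandwich ELISA kits. Compared with LPS-treated control by one-way ANOVA with Dunnett's test.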

Data set [2] can be described thus: Stability in rat plasma assessed as compound remaining after 30 mins. It counts as ADME, cell-free. The following applies: read-out: Stability.
The next data set addresses CYP3A4 (Homo sapiens, UniProt P08684). Nature of the data set: Inhibition of CYP3A4 (unknown origin) assessed as remaining activity relative to control. It counts as ADME.
For data set [3], the system named is BV-2. Nature of the data set: Inhibition of H2O2-stimulated ROS production in mouse BV2 cells preincubated for 24 hrs followed by H2O2 stimulation for 20 mins by DCFH-DA dye based assay. It counts as functional, cell-based. A digest of the protocol: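 BV-2 cells treated with a range of compound concentrations for 24 h at 37 °C. Loaded with 20 μM DCFH-DA for 40 min, then 200 μM H2O2 added for 20 min at 37 °C in the dark. DCF fluorescence read at ex 480 nm / em 530 nm. Compared with H2O2-treated control.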

Data set [4] has as its system Mus musculus. Nature of the data set: Antioxidant activity in mouse assessed as inhibition of scopolamine-induced reduction in SOD activity at 30 mg/kg, po administered for 5 days and measured on day 5 by WST-1 based assay. The format is functional, organism-based. Summed up:
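Male C57BL/6N mice (10 weeks) dosed 30 mg/kg/day compound in saline by oral gavage for 5 days, with scopolamine 2 mg/kg i.p. Hippocampus homogenised in sucrose buffer (pH 7.4) and centrifuged 40 min at 4 °C. SOD activity in the supernatant measured by WST-1 kit and given as U/mg protein. One-way ANOVA with Tukey's test.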

The test system of data set [5] is Mus musculus. Nature of the data set: Cognition enhancing effect in C57BL/6 mouse model of scopolamine-induced amnesia assessed as increase in […] percentage at 30 mg/kg, po administered for 5 days and measured on day 5 after 30 mins of scopolamine stimulation by Y-maze test. The format is functional, organism-based. A digest of the protocol:
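Male C57BL/6N mice given 30 mg/kg/day compound in saline by gavage for 5 days. Scopolamine 2 mg/kg in saline given i.p. 30 min before testing on the last day. Mice handled daily for 7 days beforehand. Free exploration of a three-arm Y-maze for 10 min, with entries scored manually (all four paws). Alternation = consecutive entries into three different arms.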

Data set [6] has as its target T1, Nuclear factor erythroid 2-related factor 2 (Mus musculus). Nature of the data set: Activation of NRF2 in mouse BV2 cells assessed as increase in GCLM protein expression at 10 uM incubated for 12 hrs by Western blot analysis. It counts as cell-based. A digest of the protocol: (§2)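 BV-2 cells washed in ice-cold PBS and lysed on ice for 40 min in RIPA buffer with protease inhibitors. Nuclear fractions prepared separately. 10 μg protein run on SDS-PAGE and blotted to PVDF. Membranes blocked in 5% skim milk/TBST and probed overnight at 4 °C for Nrf2, HO-1, GCLM or SOD1. HRP secondary with ECL detection. Band densities normalised to Lamin B1 or β-actin.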

The target is the same in data set [7]. Nature of the data set: Activation of NRF2 in mouse BV2 cells assessed as increase in HO1 protein expression incubated for 12 hrs by Western blot analysis. The format is cell-based. A digest of the protocol: as §2
Data set [8] has the same target. Nature of the data set: Activation of NRF2 in mouse BV2 cells assessed as inhibition of H2O2-induced reduction in SOD activity incubated for 6 hrs followed by H2O2 stimulation and measured after 18 hrs by WST-1 based assay. The format is cell-based. Summed up: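 BV-2 cells (1.0×10^6) treated with compound for 24 h, or for 6 h followed by 400 μM H2O2 for 18 h. Cells washed, sonicated in ice-cold PBS and centrifuged; supernatant assayed by WST-1/superoxide inhibition. Activity derived from the IC50 of the inhibition curve and given as U/mg protein (1 U = 50% inhibition of WST-1 reduction).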

The test system of data set [9] is BV-2. Nature of the data set: Cytotoxicity against mouse BV2 cells assessed as reduction in cell viability upto 10 uM incubated for 24 hrs by WST assay. The conditions noted are these: bv-2, 24 h. The format is cell-based. A digest of the protocol: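 BV-2 cells incubated with compound concentrations up to 10 µM for 24 h at 37 °C. Ez-Cytox WST reagent added for 1 h and formazan absorbance read at 450 nm.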

Data set [10] addresses T1, Nuclear factor erythroid 2-related factor 2 (Mus musculus). Nature of the data set: Activation of NRF2 in mouse BV2 cells assessed as increase in GCLM protein expression at 3 uM incubated for 6 hrs by Western blot analysis. It counts as cell-based. Summed up: as §2
Data set [11] shares this target. Nature of the data set: Activation of NRF2 in mouse BV2 cells assessed reduction in LPS-stimulated IL-6 level preincubated for 3 hrs followed by LPS stimulation for 24 hrs by ELISA. It counts as cell-based. Summed up: as §1
In a further data set the target is T2, CYP1A2 (Homo sapiens, UniProt P05177).
T2 sequence (P05177 whole entry): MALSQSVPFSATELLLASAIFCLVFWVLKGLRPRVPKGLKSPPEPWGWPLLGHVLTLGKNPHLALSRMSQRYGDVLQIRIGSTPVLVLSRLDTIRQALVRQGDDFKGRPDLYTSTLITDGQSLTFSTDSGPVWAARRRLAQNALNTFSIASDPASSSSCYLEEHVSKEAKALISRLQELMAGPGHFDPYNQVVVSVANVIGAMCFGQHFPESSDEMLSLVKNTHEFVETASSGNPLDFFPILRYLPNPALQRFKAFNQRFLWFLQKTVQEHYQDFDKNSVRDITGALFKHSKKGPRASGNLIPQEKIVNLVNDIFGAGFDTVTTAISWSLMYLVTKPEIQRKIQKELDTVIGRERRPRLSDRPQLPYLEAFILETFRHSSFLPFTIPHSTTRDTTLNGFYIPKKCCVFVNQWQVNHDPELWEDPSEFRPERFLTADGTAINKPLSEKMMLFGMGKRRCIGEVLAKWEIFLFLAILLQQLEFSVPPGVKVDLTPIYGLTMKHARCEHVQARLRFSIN
Nature of the data set: Inhibition of CYP1A2 (unknown origin) assessed as remaining activity relative to control. The format is ADME.

Data set [12] addresses T1, Nuclear factor erythroid 2-related factor 2 (Mus musculus). Nature of the data set: Activation of NRF2 in mouse BV2 cells assessed as increase in total NRF2 level at 0.1 to 10 uM incubated for 6 hrs by Western blot analysis. It counts as cell-based. A digest of the protocol: as §2

Calls of active or inactive are those of the source. The calls are words filed in the database; no cut-off is given here. Some results are limits rather than exact numbers.

Chain of CYP3A4 (P08684 whole entry): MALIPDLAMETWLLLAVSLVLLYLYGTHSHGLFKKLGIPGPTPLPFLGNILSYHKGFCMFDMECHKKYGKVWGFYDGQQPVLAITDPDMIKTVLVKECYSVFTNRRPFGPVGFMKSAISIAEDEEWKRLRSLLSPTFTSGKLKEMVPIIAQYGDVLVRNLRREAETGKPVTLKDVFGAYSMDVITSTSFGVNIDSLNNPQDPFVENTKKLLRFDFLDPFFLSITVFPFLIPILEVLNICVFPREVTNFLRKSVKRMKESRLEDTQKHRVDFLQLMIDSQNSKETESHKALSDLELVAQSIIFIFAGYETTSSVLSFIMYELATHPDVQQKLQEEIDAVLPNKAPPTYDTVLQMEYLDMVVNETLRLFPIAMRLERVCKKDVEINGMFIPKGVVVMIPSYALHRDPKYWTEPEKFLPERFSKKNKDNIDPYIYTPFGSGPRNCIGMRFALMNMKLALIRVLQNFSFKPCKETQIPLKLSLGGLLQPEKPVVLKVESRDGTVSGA

As for `CN1CCN(C(=O)COc2ccc(C(=O)/C=C/c3ccccc3C(F)(F)F)cc2)CC1.Cl`, the Activity result in data set [1], in data set [7] and in [11] was “Dose-dependent effect” throughout. Further, in data set [2], the remaining at 0.5 h is 99.3%. Moreover, the activity on CYP3A4 was greater than 100%; with BV-2 [9], “Non-Toxic”; on CYP1A2 it was 98.5%. Further, the inhibition entry in the data set with BV-2 [3] was “Dose-dependent effect”. Besides, the Activity entry (in the data set with Mus musculus [4]; with Mus musculus [5]; in data set [8]; in [10]; in data set [12]) was “Active” each time. The fold change (FC) in data set [6] was greater than 15.
